Data published in ChEMBL document CHEMBL3352233, “N-[6-(4-butanoyl-5-methyl-1H-pyrazol-1-yl)pyridazin-3-yl]-5-chloro-1-[2-(4-methylpiperazin-1-yl)-2-oxoethyl]-1H-indole-3-carboxamide (SAR216471), a novel intravenous and oral, reversible, and directly acting P2Y12 antagonist” (J Med Chem, 2014).
The source made the active and inactive calls. The calls are words filed in the database; no cut-off is given here.

Key:
[1] = Metabolic stability in human liver microsomes assessed as compound metabolism after 20 mins incubation in presence of 1 mM NADPH; format: ADME; conditions: liver microsomes, read-out: Drug metabolism
In short: (§1)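 Hepatic microsomal fractions are incubated with compound for 20 min with 1 mM NADPH. Result is reported as % metabolized, i.e. 100 minus % unchanged compound.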

[2] = (§2) Metabolic stability in rat liver microsomes assessed as compound metabolism after 20 mins incubation in presence of 1 mM NADPH; format: ADME; conditions: liver microsomes, read-out: Drug metabolism; in short: as §1
[3] = Metabolic stability in mouse liver microsomes assessed as compound metabolism after 20 mins incubation in presence of 1 mM NADPH; format: ADME; conditions: read-out: Drug metabolism
In short: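 Compound incubated with mouse hepatic microsomal fractions for 20 min with 1 mM NADPH. Read-out is % metabolism, meaning 100 minus % unchanged compound.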

Hepatocyte [4] = experiment: Intrinsic metabolic clearance in human hepatocytes measured per 10^6 cells after 24 hrs; format: ADME, cell-based
In short: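 Human hepatocytes incubated with compound for 24 h to measure in vitro metabolism. Clearance reported in mL·h⁻¹·(10⁶ hepatocytes)⁻¹.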

Hepatocyte [5] = experiment: Intrinsic metabolic clearance in human hepatocytes measured assessed as CYP3A4 contribution per 10^6 cells after 24 hrs; format: ADME, cell-based
P2Y purinoceptor 12 = P2Y purinoceptor 12 (Homo sapiens, UniProt Q9H244); experiment: Displacement of [33P]2MeS-ADP from P2Y12 receptor (unknown origin) transfected in CHO cells after 30 mins by scintillation counting analysis; format: cell-based
Sequence of P2Y purinoceptor 12 (Q9H244 whole entry): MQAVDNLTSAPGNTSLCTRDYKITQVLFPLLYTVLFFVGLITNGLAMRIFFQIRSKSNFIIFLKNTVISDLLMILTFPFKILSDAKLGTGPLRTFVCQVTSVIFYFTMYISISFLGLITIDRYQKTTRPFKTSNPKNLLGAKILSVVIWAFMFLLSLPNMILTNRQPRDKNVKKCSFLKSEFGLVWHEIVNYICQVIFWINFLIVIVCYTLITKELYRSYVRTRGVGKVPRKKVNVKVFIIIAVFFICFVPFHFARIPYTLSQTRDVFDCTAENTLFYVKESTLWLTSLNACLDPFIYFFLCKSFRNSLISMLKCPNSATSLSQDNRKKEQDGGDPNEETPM
In short: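 P2Y12-expressing CHO cells (35 × 10³/sample) in PBS with 1 mM EDTA and 0.2% BSA are exposed to compound for 30 min. [³³P]2-MeS-ADP (0.16 nM) is then added for 15 min at 20 °C, in triplicate. Filtration separates free from bound ligand, followed by scintillation counting. Nonspecific binding uses 1 mM unlabeled ADP. IC50 comes from a four-parameter logistic fit with asymptotes fixed at 0 and 100. n = 2.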

[6] = Permeability across human Caco2 cells; format: ADME, cell-based; conditions: Caco-2, read-out: permeability
In short: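 Permeation is measured across a Caco2 cell monolayer and reported in 10⁻⁷ cm·s⁻¹.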

Salmonella typhimurium [7] = experiment: Mutagenicity in Salmonella typhimurium by Ames II test in presence of liver S9 fraction; format: toxicity, organism-based; conditions: salmonella enterica subsp. enterica serovar typhimurium
Salmonella typhimurium [8] = experiment: Mutagenicity in Salmonella typhimurium by Ames II test in absence of liver S9 fraction; format: toxicity, organism-based; conditions: salmonella enterica subsp. enterica serovar typhimurium
Rattus norvegicus [9] = experiment: Ex vivo inhibition of platelet aggregation in po dosed Sprague-Dawley rat after 2 hrs; format: functional
In short: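 Oral gavage in male Sprague−Dawley rats (250−300 g, 6 per batch), vehicle 5% glucose water with 5% Cremophor and 3% glycofurol. Blood is collected 2 h after dosing from the abdominal aorta into 3.8% citrate under pentobarbital. PRP is prepared at 300g for 5 min. ADP-induced aggregation is quantified as the 6-min absorbance AUC, given as % inhibition.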

Rattus norvegicus [10] = experiment: Ex vivo inhibition of platelet aggregation in Sprague-Dawley rat at 10 mg/kg, po after 2 hrs; format: functional; conditions: for inhibition in vivo at 10 mg/kg: Rattus norvegicus, Sprague-Dawley, po, 2 h
In short: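 Male Sprague−Dawley rats (250−300 g), 6 per batch, are dosed by stomach tube at 10 mL/kg of a 1 mg/mL solution in 5% glucose water containing 5% Cremophor and 3% glycofurol. At 2 h, aortic blood is drawn into 3.8% citrate (1:9) under pentobarbital. PRP is prepared at 300g for 5 min. ADP aggregation is read as the 6-min absorbance AUC and expressed as % inhibition.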

Rattus norvegicus [11] = experiment: Ex vivo inhibition of platelet aggregation in Sprague-Dawley rat at 10 mg/kg, po after 6 hrs; format: functional
In short: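 Time-course study in Sprague−Dawley rats after a 10 mg/kg oral dose in glucose/Cremophor/glycofurol vehicle. Aortic citrated blood is sampled at intervals over the hours after dosing. PRP is prepared at 300g for 5 min. ADP-induced aggregation is measured as the 6-min absorbance AUC and reported as % inhibition.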

Liver microsome = experiment: as §2; format: ADME; conditions: microsomes, 20 min; in short: as §1

| SMILES | metabolised at 20 min [1] | metabolised at 20 min [2] | IC50 (P2Y purinoceptor 12) | Papp [6] | Activity (Salmonella typhimurium [7]) | Activity (Salmonella typhimurium [8]) | further results |
| --- | --- | --- | --- | --- | --- | --- | --- |
| CCCC(=O)c1cnn(-c2ccc(NC(=O)c3cn(CC(=O)N4CCN(C)CC4)c4ccc(Cl)cc34)c(C#N)c2)c1C | 61% | 18% | 48 nM | 3.3 ×10⁻⁶ cm/s |  |  | metabolised at 20 min [3]: 8%; CLH (Hepatocyte [4]): 0.143 mL/h; Activity (Hepatocyte [5]): 67% |
| CCCC(=O)c1cnn(-c2ccc(N)c(C(N)=O)c2)c1C |  |  |  |  | Non-toxic | Non-toxic |  |
| CCCSc1nc(N[C@@H]2C[C@H]2c2ccc(F)c(F)c2)c2nnn([C@@H]3C[C@H](OCCO)[C@@H](O)[C@H]3O)c2n1 [TICAGRELOR] | 20% |  |  | 7.5 ×10⁻⁶ cm/s |  |  | ED50 (Rattus norvegicus [9]): 1.59 mg/kg |
| CCCC(=O)c1cnn(-c2ccc(N)cn2)c1C |  |  |  |  | Toxic | Non-toxic |  |
| CCCC(=O)c1cnn(-c2ccc(NC(=O)c3cn(CC(=O)N4CCN(C)CC4)c4cc(F)c(Cl)cc34)cc2)c1C | 31% | 21% | 48 nM | 1.1 ×10⁻⁶ cm/s |  |  | inhibition (Rattus norvegicus [10]): inactive |
| CCCC(=O)c1cnn([C@H]2CC[C@H](NC(=O)c3cn(CC(=O)N4CCN(C)CC4)c4ccc(Cl)cc34)CC2)c1C | 73% | 32% | 40 nM | 0.1 ×10⁻⁶ cm/s |  |  | metabolised at 20 min [3]: 11%; CLH (Hepatocyte [4]): 0.171 mL/h; Activity (Hepatocyte [5]): 64% |
| CCCC(=O)c1cnn(-c2ccc(N)cc2)c1C |  |  |  |  | Toxic | Non-toxic |  |
| CCCC(=O)c1cnn(-c2ccc(NC(=O)c3cn(CC(=O)N4CCN(C)CC4)c4ccc(C(F)(F)F)cc34)cc2)c1C | 15% | 14% | 50 nM | 0.9 ×10⁻⁶ cm/s |  |  | inhibition in vivo at 10 mg/kg (Rattus norvegicus [10]): 26% |
| CC(=O)Oc1cc2c(s1)CCN(C(C(=O)C1CC1)c1ccccc1F)C2 (stereo not drawn) |  |  |  |  |  |  | ED50 (Rattus norvegicus [9]): 0.46 mg/kg |
| CCCC(=O)c1cnn(-c2ccc(NC(=O)c3cn(CC(=O)N4CCN5CCN(C)C(=O)C5C4)c4ccc(Cl)cc34)cc2)c1C (single isomer, unassigned; 103) |  |  |  |  |  |  | inhibition (Rattus norvegicus [11]): inactive |
| CCCC(=O)c1cnn(-c2ccc(NC(=O)c3cn(CC(=O)N4CCN(CCOC)CC4)c4ccc(C)cc34)cc2)c1C | 53% | 32% | 20 nM | 7.4 ×10⁻⁶ cm/s |  |  |  |
| CCCC(=O)c1cnn(-c2ccc(NC(=O)c3cn(CC(=O)N4CCN(C(C)C)CC4)c4ccc(C)cc34)cc2)c1C |  |  | 82 nM |  |  |  | inhibition in vivo at 10 mg/kg (Rattus norvegicus [10]): 15% |
| CCCC(=O)c1cnn(-c2ccc(NC(=O)c3cn(CC(=O)N4CCN5CCN(C)C(=O)C5C4)c4ccc(Cl)cc34)cc2)c1C (racemic) | 50% |  | 8 nM | 3.6 ×10⁻⁶ cm/s |  |  | Drug metabolism (Liver microsome): 40%; inhibition (INH) (Rattus norvegicus [10]; 10 mg/kg): 80%; inhibition (INH) (Rattus norvegicus [11]; 10 mg/kg): 39% |
| CCCC(=O)c1cnn(C2CCN(N)CC2)c1C |  |  |  |  | Non-toxic | Non-toxic |  |
| CCCC(=O)c1cnn(-c2ccc(NC(=O)c3cn(CC(=O)N4CCN(CC(=O)N(C)C)CC4)c4ccc(Cl)cc34)cc2)c1C | 28% | 7% | 11 nM |  |  |  | inhibition (Rattus norvegicus [10]): inactive |
| CCCC(=O)c1cnn(-c2cnc(N)cn2)c1C |  |  |  |  | Non-toxic | Non-toxic |  |
| CCCC(=O)c1cnn(-c2cnc(N)s2)c1C |  |  |  |  | Toxic | Non-toxic |  |
| COC(=O)[C@H](c1ccccc1Cl)N1CCc2sccc2C1 [CLOPIDOGREL] |  |  |  |  |  |  | ED50 (Rattus norvegicus [9]): 2.6 mg/kg |
